Source: PubChem BioAssay
Runt-CBFb FRET – Runt domain-CBFb interaction inhibition; Cerulean-Runt/Venus-CBFb FRET ratio 530/480, 1 h; inhibition, % at 20 µM; 220,000 tested, 0.46% active;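 active means inhibition over about 50% at 20 µM in the single-dose screen, limit read from the data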
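Schedule: protein complex preformed 1 h, compound exposure 1 h, room temperature, dark; test system: Cerulean-labeled Runt domain protein; amount: 100 nM per protein; buffer or medium: Tris 50 mM pH 7.5, KCl, K2SO4, 0.01% BSA; read-out: loss of energy transfer signal; detection: FRET fluorescence; controls: 5 µM unlabeled CBFb as full-inhibition high control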
Platelet DG rel – platelet dense granule release activity | human platelet-rich plasma, SFLLRN dense granule ATP release, luminescence | inhibition, %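 (compounds screened at 7.5 µM in platelet-rich plasma)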 | 300,000 tested, 0.22% active | AID 1663;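 active means mean replicate score, as percent of positive control, at or above 50; inconclusive means mean below 50 but at least one replicate at or above 50; inactive means mean and every replicate below 50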
Runt-SMMHC FRET – inhibitors of human RUNX1 Runt domain binding to CBFb-SMMHC; Q01196+Q13951; AID 1434; Cerulean-Runt/Venus-CBFb-SMMHC FRET ratio 530/480, 1 h; 220,000 tested, 0.74% active; inhibition, % at 20 µM;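 active means mean inhibition across duplicate retests at 20 µM reaching about 50%, limit read from the data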;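 further: inhibitors lower the FRET ratio by blocking Runt binding to CBFb-SMMHC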
Rce1 inh – yeast Ras-converting enzyme inhibition | Q03530 | yeast membranes, quenched prenylated peptide cleavage fluorescence | calls only | 290,000 tested, 0.27% active | AID 2563;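 active means fall in fluorescence gain of 50% or more versus controls, with final raw signal at or below 3038400; inconclusive means same 50% fall but final raw signal above 3038400; inactive means fall in fluorescence gain under 50%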
Target sequence (Q03530 whole entry, looked up): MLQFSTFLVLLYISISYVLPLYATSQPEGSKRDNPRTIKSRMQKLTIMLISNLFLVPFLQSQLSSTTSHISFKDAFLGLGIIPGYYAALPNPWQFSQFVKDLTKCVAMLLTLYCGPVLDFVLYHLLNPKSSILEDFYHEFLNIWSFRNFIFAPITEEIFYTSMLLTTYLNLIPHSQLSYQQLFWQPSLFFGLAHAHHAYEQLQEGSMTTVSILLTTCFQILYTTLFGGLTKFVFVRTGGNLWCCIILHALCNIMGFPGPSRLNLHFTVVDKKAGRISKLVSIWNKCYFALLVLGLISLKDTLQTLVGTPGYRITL
RanGTP-Impb inh – disruptors of Ran-importin-beta complex formation – biochemical, FRET, CFP-Ran, YFP-importin-beta, homogeneous, primary screen; 300,000 tested, 1.1% active; cell-free CFP-Ran/YFP-importin-beta FRET ratio; AID 2216; inhibition, % (concentration not given with the values);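 active means more than half of the replicate wells show a fall in the fluorescence ratio signal beyond about 16%, limit read from the data, passing the limit was not always enough; inconclusive means exactly half of the replicate wells pass the set limit; inactive means fewer than half of replicates pass the limit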
Hits are given with their value; 0 = inactive; ? = inconclusive; - = no result given; + = active, no number. An excerpt weighted towards active compounds, which were near 1.8% of everything screened.

SMILES	Runt-CBFb FRET	Platelet DG rel	Runt-SMMHC FRET	Rce1 inh	RanGTP-Impb inh
CC(NS(=O)(=O)c1cn(C)c(=O)n(C)c1=O)c1ccccc1 (stereo not given)	-	0	-	0	0
COc1ccc(/C=N/Nc2ncccc2[N+](=O)[O-])c(OC)c1	0	79	0	0	0
CCOc1ccc2[nH]c(=O)c(CN(CCN3CCOCC3)Cc3nnnn3C(C)(C)CC)cc2c1	0	0	0	+	0
O=C1/C(=C/c2ccco2)Oc2c1ccc(O)c2CN1CCCCC1	0	0	0	0	0
Cc1noc(/C=C/Nc2ccc(F)cc2F)c1[N+](=O)[O-]	0	0	0	0	0
COc1ccc2[nH]c3c4c(ccc3c2c1)C(=O)C=CC4=O	54.9	-	0	-	-
Brc1cccc(/C=N/Nc2nc(N3CCCCC3)nc(N3CCCCC3)n2)c1	-	0	-	0	0
COC(C[C@H](O)C[C@H](O)[C@@H](C)OCc1ccccc1)OC	-	0	-	+	0
CCOCCCn1c(=N)c(S(=O)(=O)c2ccccc2)cc2c(=O)n3cc(C)ccc3nc21	-	0	-	0	160
N#C/C(C(=O)Oc1ccccc1)=C1\C=Cc2ccccc2N1	0	0	0	-	54
Cc1ccsc1C(=O)Nc1cc(C(C)(C)C)nn1-c1ccccc1	0	0	0	0	0
O=C1CSc2ccc(S(=O)(=O)N3CCN(c4ccccc4F)CC3)cc2N1	-	0	-	0	0
NC(=O)N1N=C2/C(=C/c3ccccc3)CCCC2C1c1ccccc1 (stereo not given)	-	0	-	+	0
C=CCNC(=O)c1onc(CSc2ccccc2CC)c1C(=O)O	0	0	0	0	0
Cc1ccccc1-n1ccnc1SCC(=O)NC1CCCC1	-	0	-	0	0
Cc1nc(-c2nc(-c3c(C(=O)NNC(=O)c4ccc(Cl)cc4)noc3C)cs2)cs1	0	0	0	0	16.8
CCCc1cc(=O)oc2c(C)c(OCC(=O)N3C[C@H]4C[C@@H](C3)c3cccc(=O)n3C4)ccc12	-	0	-	0	0
COc1cc(C2C(C#N)=C(N)OC3=C2C(=O)CCC3)cc2c1OCO2 (stereo not given)	-	0	-	0	0
O=c1cc(N2CCCCC2)nc2n1CCCS2	0	0	0	0	159
Cc1cccc2cc(C#N)c(N3CCOCC3)nc12	-	0	-	0	0
O=S(=O)(O)c1cccc2c(N=Nc3ccc(O)c4ncccc34)cccc12	-	0	-	0	16
COc1ccc(S(=O)(=O)NCc2ccncc2)cc1NC(=O)c1ccc(Cl)cc1	-	0	-	0	0
CCOC(=O)c1c(NC(=O)OC)sc2c1CCC2	0	0	0	0	0
CN=c1scc(-c2cccs2)n1/N=C/c1ccccc1O	0	0	0	0	0
Cc1cccc(N(CC(O)CN2CCCC2)S(=O)(=O)c2ccccc2)c1 (stereo not given)	-	0	-	0	0
SMILES	Runt-CBFb FRET	Platelet DG rel	Runt-SMMHC FRET	Rce1 inh	RanGTP-Impb inh
O=C(Cn1cnc2cc([N+](=O)[O-])ccc2c1=O)Nc1ccc(N2CCOCC2)cc1	0	0	0	0	0
Cn1c2c(c(=O)n(C)c1=O)NC1(N2)C(=O)Nc2ccccc21 (stereo not given)	0	0	0	0	37
COc1ccc(/C=N/Nc2cc(N3CCCC3)nc(N3CCCC3)n2)cc1	0	0	0	0	60
COc1cccc(Nc2nc(C)nc3c2oc2ccccc23)c1	-	0	-	+	0
CCN1CCCC1CNC(=O)C(=O)NC(C)c1ccccc1 (stereo not given)	0	0	0	0	0
COc1ccc(-c2cc3nc(C)cc(N)n3n2)cc1	0	94	0	-	0
CC(C)N1CCN(Cc2ccc(Oc3ncccn3)cc2)CC1CCO (stereo not given)	0	0	0	+	0
CCOC(=O)c1c(NC(=O)c2cccs2)sc2c1CCN(C(=O)OCC)C2	0	0	0	0	0
COC(C/C=C/[C@H](O)[C@@H](C)OCc1ccccc1)OC	-	0	-	+	0
COC(=O)c1ccc(CSc2nnc(N)s2)cc1	0	74.9	0	0	0
O=C(C[n+]1cc2ccccc2c2ccccc21)c1ccccc1	0	0	0	+	0
CCC(=O)Nc1ccc(C2C(=O)c3ccccc3C2=O)cc1	-	0	-	0	0
CC(=O)c1ccc(-c2ccc(C(=O)N3CCC(C(N)=O)CC3)o2)cc1	-	0	-	+	-
COc1cc(OC)c2c(=O)c(OC)c(-c3ccc(OC)c(OC)c3)oc2c1	0	0	61.0	0	0
CC(NC(=O)c1ccco1)C(=O)OCC(=O)c1ccc(Cl)s1 (stereo not given)	0	0	0	0	0
O=C(/C=C/NCc1cccnc1)c1ccc(Br)cc1	-	0	-	0	0
Cc1c(O)ccc2c(CC(=O)N[C@@H](Cc3ccc(O)cc3)C(=O)O)cc(=O)oc12	-	0	-	0	52
COCC1=C(C(=O)OC)C(c2ccco2)n2ncnc2N1 (stereo not given)	0	0	0	0	0
O=c1cc(COc2ncnc3c(Cl)cc(Cl)cc23)nc2sccn12	0	52	0	0	0
CCOC(=O)C1CCCN(C(=O)c2cc3cc(OC)c(OC)cc3[nH]2)C1 (stereo not given)	-	0	-	0	0
CC1CCCC(C)N1C(=O)CNCc1ccc2c(c1)OCO2 (stereo not given)	-	0	-	0	0
O=P(c1ccccc1)(c1ccccc1)c1ccc(O)cc1	-	0	-	0	0
Cc1cc(NC(=O)CSc2ncc(CO)n2Cc2ccc(F)cc2)no1	-	0	-	0	0
CCN(CC(=O)NCc1cccs1)C(=O)c1cccc(S(=O)(=O)Nc2ccccc2Cl)c1	-	0	-	0	0
COc1ccc(C2c3ccc(O)cc3Oc3ncn(CC(C)C)c(=N)c32)cc1 (stereo not given)	0	0	62	0	0
SMILES	Runt-CBFb FRET	Platelet DG rel	Runt-SMMHC FRET	Rce1 inh	RanGTP-Impb inh
Cc1cc(=O)oc2cc(N3C(=O)CC(Cc4ccccc4)C3=O)ccc12 (stereo not given)	-	0	-	0	0
CCOc1ccc(CN2CCN(Cc3cc4ccccc4[nH]3)CC2CCO)cc1 (stereo not given)	0	0	0	0	21.5
CCCCNC(=O)C(C#N)c1nc2ccccc2nc1N1CCCC1 (stereo not given)	0	0	67.3	0	34.1
C/C(=N/OC(=O)c1ccc(F)cc1)c1ccc(C)cc1	0	0	0	0	0
Cc1nn(CC#N)c(=O)n1-c1cccc(F)c1	0	0	0	0	0
Cn1c2c(c(=O)n(C)c1=O)[C@@]1(C(=O)Nc3ccccc31)C(C#N)=C(N)O2	0	0	0	0	0
CCOC(=O)Oc1ccc(/C=C2\N=C(C)OC2=O)cc1	-	0	-	0	0
